Converted amounts (≈) assume the structure as drawn. The source made the active and inactive calls. The rule behind the calls is not given here.
Columns and labels:
Format in all cases: functional
Escherichia coli = assay: Antibacterial activity against Escherichia coli EMBLC 1 by microplate XTT assay
Summary of the method: (§1)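 Bacterial strains tested in a microplate assay with chloramphenicol as the positive control. Activity is reported as MIC in μg/mL.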

Aeromonas hydrophila = assay: Antibacterial activity against Aeromonas hydrophila QDIO 1 by microplate XTT assay; summary of the method: as §1
Edwardsiella tarda = assay: Antibacterial activity against Edwardsiella tarda QDIO 2 by microplate XTT assay; summary of the method: as §1
Bipolaris sorokiniana = assay: Antifungal activity against Bipolaris sorokiniana QDAU 7 by microplate XTT assay
Summary of the method: (§2)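 Plant-pathogenic fungi, provided by Qingdao Agricultural University, were tested in a microplate assay with amphotericin B as the positive control.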

Micrococcus luteus = assay: Antibacterial activity against Micrococcus luteus QDIO 3 by microplate XTT assay; summary of the method: as §1
Pseudomonas aeruginosa = assay: Antibacterial activity against Pseudomonas aeruginosa QDIO 4 by microplate XTT assay; summary of the method: as §1
Alternaria solani = assay: Antifungal activity against Alternaria solani QDAU 14 by microplate XTT assay; summary of the method: as §2
Vibrio anguillarum = assay: Antibacterial activity against Vibrio anguillarum QDIO 6 by microplate XTT assay; summary of the method: as §1
Vibrio harveyi = assay: Antibacterial activity against Vibrio harveyi QDIO 7 by microplate XTT assay; summary of the method: as §1
Vibrio parahaemolyticus = assay: Antibacterial activity against Vibrio parahaemolyticus QDIO 8 by microplate XTT assay; summary of the method: as §1
Vibrio vulnificus = assay: Antibacterial activity against Vibrio vulnificus QDIO 9 by microplate XTT assay; summary of the method: as §1
[1] = system: Ceratobasidium cornigerum; assay: Antifungal activity against Ceratobasidium cornigerum QDAU 8 by microplate XTT assay; summary of the method: as §2
[2] = system: Colletotrichum gloeosporioides; assay: Antifungal activity against Colletotrichum gloeosporioides Penz-QDAU 9 by microplate XTT assay; summary of the method: as §2
Fusarium graminearum = assay: Antifungal activity against Fusarium graminearum QDAU 10 by microplate XTT assay
Summary of the method: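 Plant-pathogenic fungal strain supplied by Qingdao Agricultural University; MIC determined by microplate assay with amphotericin B as positive control.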

[3] = system: Fusarium oxysporum f. sp. cucumerinum; assay: Antifungal activity against Fusarium oxysporum f.sp.cucumerinum QDAU 16 by microplate XTT assay; summary of the method: as §2
[4] = system: Fusarium oxysporum f. sp. momordicae; assay: (§3) Antifungal activity against Fusarium oxysporum f.sp.momordicae QDAU 17 by microplate XTT assay; summary of the method: as §2
[5] = system: Fusarium oxysporum f. sp. radicis-lycopersici; assay: (§4) Antifungal activity against Fusarium oxysporum f.sp. radicis-lycopersici QDAU 5 by microplate XTT assay; summary of the method: as §2
Fusarium solani = assay: Antifungal activity against Fusarium solani QDAU 15 by microplate XTT assay; summary of the method: as §2
[6] = system: Colletotrichum gloeosporioides; assay: Antifungal activity against Glomerella cingulata QDAU 2 by microplate XTT assay; summary of the method: as §2
Bipolaris maydis = assay: Antifungal activity against Helminthosporium maydis QDAU 18 by microplate XTT assay; summary of the method: as §2
Penicillium digitatum = assay: Antifungal activity against Penicillium digitatum QDAU 11 by microplate XTT assay; summary of the method: as §2
[7] = system: Botryosphaeria berengeriana; assay: Antifungal activity against Physalospora pyricola Nose QDAU 12 by microplate XTT assay; summary of the method: as §2
Cytospora mali = assay: Antifungal activity against Valsa mali QDAU 13 by microplate XTT assay; summary of the method: as §2
[8] = as §3; summary of the method: as §2
[9] = as §4; summary of the method: as §2

Compound	MIC (Escherichia coli)	MIC (Aeromonas hydrophila)	MIC (Edwardsiella tarda)	MIC (Bipolaris sorokiniana)	MIC (Micrococcus luteus)	MIC (Pseudomonas aeruginosa)	MIC (Alternaria solani)	MIC (Vibrio anguillarum)	MIC (Vibrio harveyi)	MIC (Vibrio parahaemolyticus)	MIC (Vibrio vulnificus)	MIC [1]	MIC [2]	MIC (Fusarium graminearum)	MIC [3]	MIC (Fusarium solani)	MIC [6]	MIC (Bipolaris maydis)	MIC (Penicillium digitatum)	MIC [7]	also measured
CC(C)[C@H]1CC[C@@H](C)[C@]2(O)CCC(C(=O)O)=C[C@H]12	inactive	inactive	inactive	inactive	inactive	inactive	inactive	inactive	inactive	inactive	inactive	inactive	inactive	inactive	32 µg/mL (≈ 127 µM)	inactive	inactive	16 µg/mL (≈ 63.4 µM)	inactive	inactive	MIC [4]: inactive; MIC [5]: inactive; MIC (Cytospora mali): inactive
CC(C)[C@H]1CCc2coc3cc(C(=O)O)cc1c23	8 µg/mL (≈ 32.7 µM)	8 µg/mL (≈ 32.7 µM)	inactive	1 µg/mL (≈ 4.09 µM)	32 µg/mL (≈ 131 µM)	8 µg/mL (≈ 32.7 µM)	4 µg/mL (≈ 16.4 µM)	inactive	8 µg/mL (≈ 32.7 µM)	4 µg/mL (≈ 16.4 µM)	64 µg/mL (≈ 262 µM)	16 µg/mL (≈ 65.5 µM)	8 µg/mL (≈ 32.7 µM)	8 µg/mL (≈ 32.7 µM)	1 µg/mL (≈ 4.09 µM)	4 µg/mL (≈ 16.4 µM)	1 µg/mL (≈ 4.09 µM)	inactive	8 µg/mL (≈ 32.7 µM)	4 µg/mL (≈ 16.4 µM)	MIC [8]: 2 µg/mL (≈ 8.19 µM); MIC [9]: 64 µg/mL (≈ 262 µM); MIC (Cytospora mali): 16 µg/mL (≈ 65.5 µM)
C=C1CC[C@H](C(C)C)[C@@H]2C=C(C(=O)O)CC[C@H]12	8 µg/mL (≈ 34.1 µM)	8 µg/mL (≈ 34.1 µM)	inactive	inactive	32 µg/mL (≈ 137 µM)	4 µg/mL (≈ 17.1 µM)	inactive	inactive	2 µg/mL (≈ 8.53 µM)	8 µg/mL (≈ 34.1 µM)	64 µg/mL (≈ 273 µM)	inactive	inactive	inactive	16 µg/mL (≈ 68.3 µM)	inactive	1 µg/mL (≈ 4.27 µM)	inactive	inactive	8 µg/mL (≈ 34.1 µM)	MIC [4]: inactive; MIC [9]: 64 µg/mL (≈ 273 µM); MIC (Cytospora mali): 32 µg/mL (≈ 137 µM)
C[C@@H]1[C@H](O)[C@@H](C)/C=C/C=C/C=C/C=C/C=C/C=C/C=C/[C@H](O[C@@H]2O[C@H](C)[C@@H](O)[C@H](N)[C@@H]2O)C[C@@H]2O[C@](O)(C[C@@H](O)C[C@@H](O)[C@H](O)CC[C@@H](O)C[C@@H](O)CC(=O)O[C@H]1C)C[C@H](O)[C@H]2C(=O)O [AMPHOTERICIN B]	–	–	–	0.5 µg/mL (≈ 0.541 µM)	–	–	2 µg/mL (≈ 2.16 µM)	–	–	–	–	8 µg/mL (≈ 8.66 µM)	0.5 µg/mL (≈ 0.541 µM)	2 µg/mL (≈ 2.16 µM)	0.5 µg/mL (≈ 0.541 µM)	4 µg/mL (≈ 4.33 µM)	0.5 µg/mL (≈ 0.541 µM)	2 µg/mL (≈ 2.16 µM)	2 µg/mL (≈ 2.16 µM)	2 µg/mL (≈ 2.16 µM)	MIC [8]: 1 µg/mL (≈ 1.08 µM); MIC [9]: 2 µg/mL (≈ 2.16 µM); MIC (Cytospora mali): 8 µg/mL (≈ 8.66 µM)
O=C(N[C@H](CO)[C@H](O)c1ccc([N+](=O)[O-])cc1)C(Cl)Cl [CHLORAMPHENICOL]	2 µg/mL (≈ 6.19 µM)	4 µg/mL (≈ 12.4 µM)	0.5 µg/mL (≈ 1.55 µM)	–	4 µg/mL (≈ 12.4 µM)	2 µg/mL (≈ 6.19 µM)	–	1 µg/mL (≈ 3.09 µM)	1 µg/mL (≈ 3.09 µM)	4 µg/mL (≈ 12.4 µM)	1 µg/mL (≈ 3.09 µM)	–	–	–	–	–	–	–	–	–	–
C=C1CC[C@H](C(C)C)[C@H]2C=C(C(=O)O)C[C@@H](O)[C@H]12	inactive	inactive	inactive	inactive	inactive	inactive	inactive	inactive	inactive	inactive	inactive	inactive	inactive	inactive	32 µg/mL (≈ 128 µM)	inactive	inactive	inactive	16 µg/mL (≈ 63.9 µM)	1 µg/mL (≈ 3.99 µM)	MIC [4]: inactive; MIC [9]: 64 µg/mL (≈ 256 µM); MIC (Cytospora mali): inactive
CC(C)[C@H]1CCC(=O)c2cc(O)c(C(=O)O)cc21	inactive	inactive	1 µg/mL (≈ 4.03 µM)	inactive	inactive	inactive	inactive	2 µg/mL (≈ 8.06 µM)	inactive	inactive	inactive	inactive	inactive	inactive	64 µg/mL (≈ 258 µM)	inactive	inactive	inactive	inactive	4 µg/mL (≈ 16.1 µM)	MIC [4]: inactive; MIC [5]: inactive; MIC (Cytospora mali): inactive
C[C@H](CO)[C@H]1CCc2coc3cc(C(=O)O)cc1c23	16 µg/mL (≈ 61.5 µM)	64 µg/mL (≈ 246 µM)	inactive	8 µg/mL (≈ 30.7 µM)	inactive	8 µg/mL (≈ 30.7 µM)	32 µg/mL (≈ 123 µM)	inactive	16 µg/mL (≈ 61.5 µM)	32 µg/mL (≈ 123 µM)	inactive	inactive	inactive	inactive	2 µg/mL (≈ 7.68 µM)	32 µg/mL (≈ 123 µM)	4 µg/mL (≈ 15.4 µM)	inactive	8 µg/mL (≈ 30.7 µM)	4 µg/mL (≈ 15.4 µM)	MIC [4]: inactive; MIC [5]: inactive; MIC (Cytospora mali): inactive
